Common to all, as to type: functional
The species named for experiment [1] is Mus musculus. Briefly: Tested for the narcotic antagonistic activity by measuring the ratio of the IC50 of the DADLE in the presence and in the absence in mouse vas deferens at 1*10e-7 M. An outline of the steps: (§1)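 Isolated-tissue antagonism assays: guinea pig ileum (GPI) against ethylketazocine or morphine, with antagonist at 2×10^-8 M; mouse vas deferens (MVD) against DADLE, with antagonist at 1×10^-7 M. The value is the agonist IC50 with antagonist divided by the agonist IC50 without antagonist, both measured in the same preparation, reported ± SE.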

The species named for experiment [2] is Mus musculus. Briefly: Partial agonist activity by measuring the % maximum agonist response in mouse vas deferens at 1*10e-6 M concentration of compound.
For experiment [3], the species on record is Cavia porcellus. Briefly: Partial agonist activity was determined by measuring the % maximum agonist response in guinea pig ileum at 1*10e-6 M concentration of compound.
The species entered for experiment [4] is Cavia porcellus. The experiment in a line: Tested for the narcotic antagonistic activity by measuring the ratio of the IC50 of the morphine in the presence and in the absence in guinea pig ileum at 2*10e-8M. In outline:
as §1

The species named for experiment [5] is Cavia porcellus. Briefly: Tested for the narcotic antagonistic activity by measuring the ratio of the IC50 of the ethylketazocine in the presence and in the absence in guinea pig ileum at 2*10e-8M. An outline of the steps:
as §1

The species named for experiment [6] is Mus musculus. The experiment in a line: Partial agonist activity by measuring the % maximum agonist response in mouse vas deferens at 1*10e-7 M concentration of compound.
The species named for experiment [7] is Cavia porcellus. Briefly: Partial agonist activity was determined by measuring the % maximum agonist response in guinea pig ileum at 3*10e-8 M concentration of compound.
The species named for experiment [8] is Cavia porcellus. Briefly: Partial agonist activity was determined by measuring the % maximum agonist response in guinea pig ileum at 5*10e-7 M concentration of compound.
The species entered for experiment [9] is Cavia porcellus. Briefly: Partial agonist activity was determined by measuring the % maximum agonist response in guinea pig ileum at 1*10e-8 M concentration of compound.

Take `COCCOCCOCCN[C@@H]1CC[C@@]2(O)C3Cc4ccc(O)c5c4C2(CCN3CC2CC2)[C@H]1O5` (stereo not given in full): the IC50 ratio in the experiment listed under Mus musculus [1] came to 2.09; in the experiment filed under Cavia porcellus [4], 3.45; in the experiment listed under Cavia porcellus [5], 1.63. Also, the results for the Max agonist response in the experiment filed under Mus musculus [2] and in the experiment listed under Cavia porcellus [3] were 49% and 67%, respectively.
With `Cc1ccc(S(=O)(=O)OCCOCCOCCN[C@@H]2CC[C@@]3(O)C4Cc5ccc(O)c6c5C3(CCN4CC3CC3)[C@H]2O6)cc1` (stereo not given in full), the Max agonist response worked out at 27% in the experiment filed under Mus musculus [6] and 57% in the experiment filed under Cavia porcellus [7]. Also, the IC50 ratio in the experiment filed under Mus musculus [1] is 4.29; in the experiment filed under Cavia porcellus [4], 3.78; in the experiment filed under Cavia porcellus [5] it was 3.96.
For the molecule `Oc1ccc2c3c1O[C@H]1[C@H](NCCOCCOCCOCCOCCOCCN[C@H]4CC[C@]5(O)C6Cc7ccc(O)c8c7C5(CCN6CC5CC5)[C@@H]4O8)CC[C@@]4(O)C(C2)N(CC2CC2)CCC314`, the Max agonist response in the experiment filed under Mus musculus [6] is 26%; in the experiment filed under Cavia porcellus [8], 60%. Besides, the IC50 ratio in the experiment filed under Mus musculus [1] came out at 30.67; in the experiment listed under Cavia porcellus [4], 5.75; in the experiment listed under Cavia porcellus [5], 2.61.
Consider `Oc1ccc2c3c1O[C@H]1[C@H](NCCOCCOCCN[C@H]4CC[C@]5(O)C6Cc7ccc(O)c8c7C5(CCN6CC5CC5)[C@@H]4O8)CC[C@@]4(O)C(C2)N(CC2CC2)CCC314`, for which the Max agonist response in the experiment filed under Mus musculus [6] is 32%; in the experiment listed under Cavia porcellus [9], 10%. In addition, the IC50 ratio in the experiment listed under Mus musculus [1] amounted to 7.17; in the experiment listed under Cavia porcellus [4] it was 3.24; in the experiment filed under Cavia porcellus [5], 16.91.

Source of the values: ChEMBL document CHEMBL1122096, “Narcotic antagonistic potency of bivalent ligands which contain beta-naltrexamine. Evidence for bridging between proximal recognition sites” (1982).
